A short description of data set [1]: folding enthalpy; higher = less favourable; fluorescence melt of hairpins on a sequencing array, two-state fit. The conditions noted are these: sodium 0.088 M. The method, boiled down: (§1)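 Melting temperature and folding enthalpy were obtained by bootstrapped two-state fitting. Fits used Cy3 fluorescence of library hairpins with annealed Cy3 and quencher oligos on a sequenced MiSeq flow cell, imaged in 50 mM Na-HEPES pH 8.0, 25 mM NaCl in 2.5 °C steps up to 60 °C and normalised to pre-quench Cy3 and control constructs. Four replicates were combined by inverse-variance weighting, and fitted temperatures were raised by 9.35 °C to match UV melts.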

Data set [2] is described as follows: melting temperature; fluorescence melt of hairpins on a sequencing array, two-state fit, raised by 9.35 °C to match UV melts. The conditions noted are these: sodium 0.088 M. The method, boiled down:
as §1

For GGTATTGGAAACAACACC (((.(((....))).))), the folding enthalpy in data set [1] is -31.9 kcal/mol. Further, the Tm in data set [2] amounted to 32.2 °C.

As for GGTCAAACGAAAGTTACC (((..(((....)))))), the folding enthalpy in data set [1] was -15.1 kcal/mol. The Tm in data set [2] came out at 30.3 °C.

Take GGTCAACGAAAGTTTACC (((.(((....))).))): the folding enthalpy in data set [1] is -28.8 kcal/mol. For the same sequence, the Tm in data set [2] was found to be 42.8 °C.

In the case of GGTCAAGGAAACTTGATC (.(((((....))))).), the folding enthalpy in data set [1] is -34.1 kcal/mol. In data set [2], the Tm stood at 42.1 °C.

For GGTCAAGGAAACTTGGTC (..((((....))))..), the folding enthalpy in data set [1] is -13.9 kcal/mol. Also, in data set [2], the Tm is 29.7 °C.

As to GGTCACCGAAAGGTACC (((.(((....)))))), the folding enthalpy in data set [1] is -19.7 kcal/mol. Further, the Tm in data set [2] was determined as 47.1 °C.

For GGTCACGAAAGTGAAACC ((((((....)))..))), in data set [1], the folding enthalpy is -17.9 kcal/mol. The Tm in data set [2] worked out at 41.4 °C.

As to GGTCACGAAAGTGAACC ((((((....))).))), the folding enthalpy in data set [1] was -27.2 kcal/mol. Further, the Tm in data set [2] came to 55.6 °C.

With GGTCACGAAAGTGACACC ((((((....)))..))), in data set [1], the folding enthalpy is -7.64 kcal/mol. The Tm in data set [2] worked out at 52 °C.

GGTCACGAAAGTGCAACC ((((((....)))..))): the folding enthalpy in data set [1] was -15.9 kcal/mol. In data set [2], the Tm amounted to 38.6 °C.

Take GGTCACGAAAGTGCCACC ((((((....)))..))): in data set [1], the folding enthalpy is -12.9 kcal/mol. In addition, in data set [2], the Tm stood at 44.4 °C.

On to GGTCACGGAAACGCGACC ((((.((....)).)))), for which the folding enthalpy in data set [1] was -50.2 kcal/mol. In addition, in data set [2], the Tm came out at 54.4 °C.

On to GGTCACGGAAACGTGATC (.(((((....))))).), for which the folding enthalpy in data set [1] is -30.4 kcal/mol. The Tm in data set [2] worked out at 53 °C.

Consider GGTCACTCGAAAGAGACC (((..(((....)))))), for which, in data set [1], the folding enthalpy was -24.1 kcal/mol. For the same sequence, in data set [2], the Tm turned out to be 40.8 °C.

For the sequence GGTCAGCGAAAGCTAACC (((.(((....))).))), the folding enthalpy in data set [1] was -25.6 kcal/mol. Also, the Tm in data set [2] amounted to 46.7 °C.

GGTCAGGGAAACCTAACC (((.(((....))).))): in data set [1], the folding enthalpy is -24.6 kcal/mol. Besides, in data set [2], the Tm was 33.6 °C.

Take GGTCCACGAAAGTGAACC (((.(((....))).))): the folding enthalpy in data set [1] is -34.8 kcal/mol. Besides, the Tm in data set [2] is 51.3 °C.

For GGTCCAGGAAACTAGACC ((((.((....)).)))), the folding enthalpy in data set [1] is -29.7 kcal/mol. In data set [2], the Tm came out at 35.7 °C.

As to GGTCCCCGAAAGGGAACC (((.(((....))).))), the folding enthalpy in data set [1] is -37 kcal/mol. The Tm in data set [2] was 53 °C.

As for GGTCCCGAAAGGGAGACC ((((((....)))..))), the folding enthalpy in data set [1] was -17 kcal/mol. In addition, in data set [2], the Tm came to 51.4 °C.

Regarding GGTCCCGAAAGGGGTACC ((((((....)))..))), in data set [1], the folding enthalpy was -17.2 kcal/mol. The Tm in data set [2] was determined as 44.9 °C.

As to GGTCCCGAAAGGGTCACC ((((((....)))..))), the folding enthalpy in data set [1] is -12.2 kcal/mol. The Tm in data set [2] was found to be 39.4 °C.

Regarding GGTCCCGGAAACGGGGTC (..((((....))))..), in data set [1], the folding enthalpy was -14.4 kcal/mol. The Tm in data set [2] turned out to be 42.8 °C.

With GGTCCGCGAAAGCGAACC (((.(((....))).))), the folding enthalpy in data set [1] is -28.1 kcal/mol. Moreover, in data set [2], the Tm was 57.5 °C.

Regarding GGTCCGGGAAACCGGGCC ((.((((....)))).)), the folding enthalpy in data set [1] is -32.5 kcal/mol. In data set [2], the Tm is 68 °C.

Turning to GGTCCGGGAAACCGGGTC (..((((....))))..), the folding enthalpy in data set [1] is -12.7 kcal/mol. In addition, in data set [2], the Tm is 47.6 °C.

GGTCCTGGAAACGGGATC (.(((.(....).))).): the folding enthalpy in data set [1] was -28.5 kcal/mol. Further, in data set [2], the Tm was 38.4 °C.

With GGTCGAGCGAAAGCTACC (((..(((....)))))), the folding enthalpy in data set [1] was -11.9 kcal/mol. Further, the Tm in data set [2] is 33.3 °C.

On to GGTCGATCGAAAGATACC (((..(((....)))))), for which, in data set [1], the folding enthalpy was -6.77 kcal/mol. Further, the Tm in data set [2] was found to be 26.2 °C.

As for GGTCGCCGAAAGGCTACC (((.(((....))).))), the folding enthalpy in data set [1] was -21.2 kcal/mol. In addition, in data set [2], the Tm came out at 54.4 °C.

As for GGTCGCGAAAGCGATACC ((((((....)))..))), the folding enthalpy in data set [1] was -11.3 kcal/mol. Moreover, the Tm in data set [2] was determined as 47.7 °C.

In the case of GGTCGCGAAAGCGCAACC ((((((....)))..))), in data set [1], the folding enthalpy is -13.1 kcal/mol. Also, in data set [2], the Tm was 42.4 °C.

GGTCGCGAAAGCGTACC ((((((....))).))): the folding enthalpy in data set [1] was -21.2 kcal/mol. For the same sequence, in data set [2], the Tm was 62 °C.

As for GGTCGCGGAAACGCGGTC (..((((....))))..), in data set [1], the folding enthalpy is -13.2 kcal/mol. Further, the Tm in data set [2] stood at 47.4 °C.

For the sequence GGTCGGGGAAACCCAACC (((.(((....))).))), in data set [1], the folding enthalpy is -27 kcal/mol. In addition, the Tm in data set [2] is 44.9 °C.

As to GGTCGGGGAAACCCGGTC (..((((....))))..), the folding enthalpy in data set [1] is -14.8 kcal/mol. In addition, the Tm in data set [2] is 45.5 °C.

The record behind these values is the array DNA melting data of Ke et al. (doi:10.1101/2024.01.08.574731).
